From ChEMBL document CHEMBL1828624, “Synthesis and antioxidant activity of oxazolyl/thiazolylsulfonylmethyl pyrazoles and isoxazoles” (Eur J Med Chem, 2011) come the findings set out here.

Molecules are shown by their SMILES. ≈ marks a conversion by molar mass, not a printed value. Calls of active or inactive are those of the source. No cut-off for these calls is given here.

What all share (type): functional
Test [1] deals with Radical scavenging activity. Nature of the test: Antioxidant activity assessed as DPPH free radical scavenging activity at 50 ug/ml after 30 mins by spectrophotometric analysis relative to control. In a few lines: (§1)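 Compounds in methanol at […] were mixed with 0.004% (w/v) methanolic DPPH. After 30 min at room temperature, absorbance was read at 517 nm against a blank. Percent inhibition was calculated from control (all reagents minus compound) and sample absorbances. Run in triplicate.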
(Loss of DPPH colour is used to gauge radical scavenging.)

Test [2] deals with Radical scavenging activity. Nature of the test: Antioxidant activity assessed as DPPH free radical scavenging activity at 75 ug/ml after 30 mins by spectrophotometric analysis relative to control. The procedure, abridged: as §1
Test [3] can be described thus: Antioxidant activity assessed as hydrogen peroxide scavenging activity at 50 ug/ml relative to control.
Test [4] in a line: Antioxidant activity assessed as hydrogen peroxide scavenging activity at 75 ug/ml relative to control.
The nature of test [5]: Antioxidant activity assessed as nitric oxide scavenging activity at 50 ug/ml after 150 mins by Griess method relative to control. In a few lines:
(§2)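 NO was generated from sodium nitroprusside (10 mM) in phosphate buffer saline (0.2 M, pH 7.4). Compounds were added at […] and incubated 150 min at 25 °C. Percent scavenging was calculated from control (all reagents minus compound) and sample absorbances. Run in triplicate.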

Test [6] concerns Radical scavenging activity. Nature of the test: Antioxidant activity assessed as DPPH free radical scavenging activity at 100 ug/ml after 30 mins by spectrophotometric analysis relative to control. The procedure, abridged:
as §1

A short description of test [7]: Antioxidant activity assessed as nitric oxide scavenging activity at 100 ug/ml after 150 mins by Griess method relative to control. The procedure, abridged: as §2
Background: Griess reagent forms a coloured azo dye with nitrite.

Test [8] can be described thus: Antioxidant activity assessed as nitric oxide scavenging activity at 75 ug/ml after 150 mins by Griess method relative to control. In a few lines: as §2
The subject of test [9] is Radical scavenging activity. Nature of the test: Antioxidant activity assessed as DPPH free radical scavenging activity after 30 mins by spectrophotometric analysis. The procedure, abridged: as §1
Test [10] is described as follows: Antioxidant activity assessed as hydrogen peroxide scavenging activity at 100 ug/ml relative to control.

Usually inhibition stands for the drop in the measured response relative to a control, in per cent. By IC50 is commonly meant the concentration needed to halve the response being measured. As to `O=S(=O)(CC1=NCCO1)C1=NNCC1c1ccccc1` (stereo not given), the inhibition result in [1], in [2] and in [6] was “inactive” each time. In addition, the outcome in test [3], in [4], in [5], in test [7], in test [8] and in [10] was inactive. Also, the half-maximal inhibitory concentration (IC50) result in test [9] was “Not Active”.
Take `COc1ccc(C2=NN(c3ccccc3)C(c3ccc(C)cc3)C2S(=O)(=O)CC2=NCCO2)cc1` (stereo not given): the inhibition in test [1] worked out at 64.4%; in test [2] it was 70.2%; in test [6], 73.8%. Moreover, the Activity in [3] turned out to be 62.5%; in [4] it was 64.3%; in test [5], 59.1%; in test [7], 70.5%; in [8], 64.9%; in [10], 67.7%. Moreover, the IC50 in test [9] was determined as 67.74 µg/mL (≈ 138 µM).
Consider `O=S(=O)(CC1=NCCS1)c1n[nH]cc1-c1ccc(Cl)cc1`, for which the inhibition entry in [1], in test [2] and in test [6] was “inactive” each time. The outcome in test [3], in test [4], in [5], in [7], in [8] and in test [10] was inactive. Further, the half-maximal inhibitory concentration (IC50) entry in test [9] is listed as “Not Active”.
In the case of `O=S(=O)(CC1=NCCO1)c1c(-c2ccccc2)nn(-c2ccccc2)c1-c1ccccc1`, the inhibition in test [1] worked out at 51.9%; in test [2], 56.6%; in test [6], 60.6%. The Activity in test [3] turned out to be 55.6%; in test [4], 57.2%; in [5] it was 54.5%; in test [7], 63.5%; in test [8], 59%; in [10] it was 59.1%. Also, the IC50 in test [9] is 82.48 µg/mL (≈ 186 µM).
Turning to `O=S(=O)(CC1=NCCS1)c1n[nH]cc1-c1ccccc1`, the inhibition result in test [1], in test [2] and in test [6] was “inactive” in each case. Also, the result in test [3], in test [4], in [5], in test [7], in test [8] and in test [10] was inactive. In test [9], the IC50 entry is reported as “Not Active”.
